Published values from different studies.
Each line is one published result; the experiments were not run side by side.
Effect on: cell growth or viability

With `CC(=O)O[C@@H]1c2c(ccc3ccc(=O)oc23)OC(C)(C)[C@@H]1OC(=O)C1(C)OC1C` (stereo partly drawn) the IC50 was 36.4 µM (HEp-2; WST-1).
The viability of `COc1cccc2c1C(=O)c1c(O)c3c(c(O)c1C2=O)C[C@@](O)(C(=O)CO)C[C@@H]3O[C@H]1C[C@H](N)[C@H](O)[C@H](C)O1` is reported as 16% (MCF7; MTT; 25 µM; 48 h).
With `Cc1cccc2nc(-c3ccc([N+](=O)[O-])o3)[nH]c12` the CC50 was 1.7 µM (HEp-2; resazurin; 72 h).
With `OC[C@@H]1[C@@H](O)[C@H](O)[C@@H](O)CN1CC/C=C/CCOc1cc(F)ccc1F` the CC50 was over 500 µM (MDBK; MTT).
For `O=[N+]([O-])c1ccc(-c2nc3cc(Cl)ccc3[nH]2)o1`, the CC50 was 5 µM (HEp-2; resazurin; 72 h).
`CSc1ccc(OCc2ncc([N+](=O)[O-])n2C)cc1` gave a CC50 of over 62.5 µM (THP-1; MTT; 72 h).
`CC(=O)OC1c2c(ccc3ccc(=O)oc23)OC(C)(C)C1OC(=O)C(C)(O)C(C)O` (stereo not drawn) has an IC50 of 11.3 µM (HEp-2; WST-1).
For `O=c1oc2c(O)c(O)cc3c(=O)oc4c(O)c(O)cc1c4c23`, the CC50 was 469 µg/mL (TZM-bl; MTT; 48 h).
For `C=C(C)[C@@H]1CC[C@]2(C(=O)O)CC[C@]3(C)[C@H](CC[C@@H]4[C@@]5(C)CC[C@H](O)C(C)(C)[C@@H]5CC[C@]43C)[C@@H]12`, the IC50 was 36 µM (WS1; 48 h).
`CC[C@H](C)C(=O)O[C@H]1C[C@@H](C)C=C2C=C[C@H](C)[C@H](CC[C@@H]3C[C@@H](O)CC(=O)O3)[C@H]21` gave an IC50 of 0.08 µM (SW-620; SRB; 72 h).
`C=C(C)C(CC=C(C)C)Cc1c(O)cc(OC)c2c1O[C@H](c1ccc(O)cc1O)CC2=O` (single isomer, unassigned; (-)) has an IC50 of 23.2 µM (MCF7; MTT).
With `C[C@@H]1O[C@@H](OC[C@H]2O[C@@H](Oc3c(-c4ccc(O)c(O)c4)oc4cc(O)cc(O)c4c3=O)[C@H](O)[C@@H](O)[C@@H]2O)[C@H](O)[C@H](O)[C@H]1O` the CC50 was over 250 µg/mL (TZM-bl; MTT; 48 h).
The CC50 of `c1cc(CN2CCCNCCNCCCNCC2)ccc1CN1CCCNCCNCCCNCC1` is reported as over 1 µM (TZM-bl).
For `C/C=C(/C)C(=O)O[C@@H]1[C@H](OC(C)=O)c2c(ccc3ccc(=O)oc23)OC1(C)C`, the IC50 was 53.5 µM (HEp-2; WST-1).
`C=C(C)[C@H](CC=C(C)C)Cc1c(O)cc(O)c2c1O[C@H](c1ccc(O)cc1O)CC2=O` gave an IC50 of 19.2 µM (MCF7; MTT; 48 h).
